This is a sample that favours compounds with a hit; in the whole collection about 2.6% have one here.
TCR-CD3 inh: blocks the human TCR-CD3 interaction | TAMRA-labeled TCR probe fluorescence, biochemical | inhibition, % at 9.4 µM | 360,000 compounds, 0.37% hits | AID 651800; in the data active = inhibition above about 19%;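 note: recombinant mutant TCR 2C K166C tagged with TAMRA read by polarization; 0% = receptor in buffer alone and 100% = receptor with positive control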
SIAE primary: inhibitors of human sialic acid acetylesterase SIAE; Q9HAT2; SIAE FP-Rh probe binding, fluorescence polarization; inhibition, % at 9.66 µM; 370,000 compounds, 0.69% hits; AID 1053197;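 active = inhibition above a cutoff: mean of compounds within the control limits plus 3 SD of those, cut at about 17% in these data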;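 note: 0% = plate median of compound wells and 100% = probe without SIAE protein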
PRMT1 FP inh: inhibitors of human PRMT1 | 370,000 compounds, 1.3% hits | AID 652257 | inhibition, % at 2.79 µM | recombinant PRMT1, activity-based probe fluorescence polarization;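 active = inhibition above about 21% made by adding two undisclosed values, limit read from the data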
Target sequence (Q99873 whole entry, looked up): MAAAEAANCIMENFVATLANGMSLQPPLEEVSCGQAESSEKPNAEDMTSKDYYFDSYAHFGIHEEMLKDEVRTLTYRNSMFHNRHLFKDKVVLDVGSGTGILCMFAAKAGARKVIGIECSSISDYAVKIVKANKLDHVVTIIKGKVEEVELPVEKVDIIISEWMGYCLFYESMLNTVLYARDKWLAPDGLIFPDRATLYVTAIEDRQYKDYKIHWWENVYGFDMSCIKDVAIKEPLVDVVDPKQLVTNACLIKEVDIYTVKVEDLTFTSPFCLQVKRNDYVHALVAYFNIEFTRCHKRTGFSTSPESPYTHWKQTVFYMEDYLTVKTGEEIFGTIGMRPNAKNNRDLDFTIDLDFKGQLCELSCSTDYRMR
ABHD4 inh: inhibitors of mouse ABHD4; Q8VD66; purified mABHD4, FP-Rh probe fluorescence polarization; inhibition, % at 8.92 µM; 370,000 compounds, 0.54% hits; AID 720543;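 active = inhibition exceeding the mean over every tested compound plus 3 SD, cut at about 30% in these data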;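 note: 0% = plate median of compound wells and 100% = S159A mutant with DMSO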
Target sequence (Q8VD66 whole entry, looked up): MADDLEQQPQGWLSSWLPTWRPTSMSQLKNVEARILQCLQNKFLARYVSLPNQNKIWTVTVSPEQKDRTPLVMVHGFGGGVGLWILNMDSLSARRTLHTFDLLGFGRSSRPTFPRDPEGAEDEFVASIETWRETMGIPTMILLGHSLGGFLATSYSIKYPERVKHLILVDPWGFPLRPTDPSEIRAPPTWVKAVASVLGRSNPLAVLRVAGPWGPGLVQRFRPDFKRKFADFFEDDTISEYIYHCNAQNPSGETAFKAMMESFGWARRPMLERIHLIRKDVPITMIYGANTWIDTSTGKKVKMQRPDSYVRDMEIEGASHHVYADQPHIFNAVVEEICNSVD
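System: mouse ABHD4 enzyme, wild type / Medium: HEPES pH 7.0, NaCl, Pluronic buffer / Reagent: FP-Rh activity-based fluorescent probe / Control set: S159A mutant high control, sample median low control / Detection: fluorescence polarization with parallel and perpendicular emission, 525/598 nm / Schedule: 45 min + 60 min at 25 °C / Compound dosing: 8.92 µM, single dose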
HTRA1 inh: blocks human HTRA1 serine peptidase | Q92743 | inhibition, % at 5.96 µM | AID 504803 | 340,000 compounds, 0.5% hits | recombinant HTRA1, FP-rhodamine activity-based probe, fluorescence polarization; in the data active = inhibition above about 36%;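 note: 0% = enzyme with DMSO and 100% = wells lacking enzyme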
PRMT1 confirm: confirmation of human PRMT1 inhibitors | 3,300 compounds, 42% hits | AID 687036 | shares compounds with PRMT1 FP inh | recombinant His-PRMT1, activity-based probe fluorescence polarization | inhibition, % at 2.79 µM;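 active = mean inhibition across replicates above the hit cutoff derived for the earlier primary screen, cut at about 22% in these data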
mABHD4 conf: confirmation of mouse ABHD4 inhibitors. shares compounds with ABHD4 inh. purified mABHD4, FP-Rh probe fluorescence polarization. inhibition, % at 8.92 µM. 1,800 compounds, 55% hits. AID 720658;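 active = mean inhibition across replicates above the hit cutoff set in the primary screen, cut at about 30% in these data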;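 note: 0% = wild-type ABHD4 with DMSO and 100% = catalytically dead S159A mutant with DMSO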
SIAE inh conf: human SIAE inhibition, confirmation | 2,300 compounds, 13% hits | shares compounds with SIAE primary | SIAE FP-Rh activity-based probe, fluorescence polarization | inhibition, % at 9.66 µM | AID 1117263;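 active = mean inhibition of the replicates above the hit cutoff set in the primary screen, cut at about 17% in these data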;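 note: 0% = SIAE with DMSO and probe and 100% = probe without SIAE; inhibitors lower polarization as more probe stays unbound to SIAE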
* hit, by the source's call; ! = repeats disagree.

What do the screens show for `CC[C@@H](CCCCCC#N)CCC(=O)N(c1ccccc1)c1ccccc1`?
SIAE primary: 9; PRMT1 FP inh: -2; ABHD4 inh: -14

Results for COc1cccc(NC(=O)Nc2nc3ncccn3c2-c2ccc(C(F)(F)F)cc2)c1 ?
SIAE primary: 0; PRMT1 FP inh: -4; ABHD4 inh: 13

What do the screens show for `Cc1c(O)nc(SCC(=O)Nc2ccc3c4c(cccc24)CC3)n(-c2ccccc2)c1=O`?
TCR-CD3 inh: -1; SIAE primary: 3; PRMT1 FP inh: 29*; ABHD4 inh: 10; HTRA1 inh: -4; PRMT1 confirm: 23*

Results for CCCCCCn1c(=O)[nH]c2nc3cc(N)ccc3nc2c1=O ?
TCR-CD3 inh: 16; SIAE primary: 18*; PRMT1 FP inh: 124*; ABHD4 inh: 50*; PRMT1 confirm: 104*; mABHD4 conf: 40*; SIAE inh conf: 12

What do the screens show for `COC(=O)c1ccc(NCc2c(O)ccc(O)c2Br)cc1Cl`?
TCR-CD3 inh: -2; SIAE primary: 12; PRMT1 FP inh: 82*; ABHD4 inh: 31*; HTRA1 inh: -14; PRMT1 confirm: 15; mABHD4 conf: 37*

How did CCOc1cc(/C=C(/C#N)c2nc3ccccc3[nH]2)ccc1Oc1ccc([N+](=O)[O-])cn1 do in these assays?
TCR-CD3 inh: 1; SIAE primary: -30; PRMT1 FP inh: -5; ABHD4 inh: -2; HTRA1 inh: -8

What do the screens show for `O=C(O)c1ccc(CSc2ccccn2)cc1`?
TCR-CD3 inh: 7; SIAE primary: -1; PRMT1 FP inh: -2; ABHD4 inh: -4; HTRA1 inh: 6

What do the screens show for `CCCCN1Cc2c(nc3cc(-c4ccco4)[nH]n3c2=O)C1=O`?
TCR-CD3 inh: -1; SIAE primary: -1; PRMT1 FP inh: 56*; ABHD4 inh: 35*; HTRA1 inh: 11; PRMT1 confirm: 18; mABHD4 conf: 1

What do the screens show for `Oc1c(C=C2N=c3ccccc3=N2)sc(=S)n1-c1ccc(F)cc1`?
TCR-CD3 inh: 2; SIAE primary: 18*!; PRMT1 FP inh: 41*!; ABHD4 inh: -4; HTRA1 inh: 0; PRMT1 confirm: 3; SIAE inh conf: 0

Results for CN(C)[C@@H]1CCN(c2cccc3c2S(=O)(=O)N2CC[C@@H](C2)O3)C1 ?
SIAE primary: 6; PRMT1 FP inh: 0; ABHD4 inh: 7

How did CCOC(=O)C1CCN(C(=O)C(C)(C)NC(=O)Nc2ccc(OC)c(Cl)c2)CC1 do in these assays?
SIAE primary: -5; PRMT1 FP inh: -2; ABHD4 inh: 0

What do the screens show for `O=C(Nc1ccc(F)cc1)OCc1cn(Cc2ccc(F)c(F)c2)nn1`?
SIAE primary: -5; PRMT1 FP inh: -3; ABHD4 inh: -6

What do the screens show for `CCOC(=O)[C@]12CCCC=C1N(Cc1ccc(Cl)cc1Cl)C(=O)[C@H](CC(=O)NCc1ccc(C)o1)C2`?
TCR-CD3 inh: 5; SIAE primary: -7; PRMT1 FP inh: 2; ABHD4 inh: -12

What do the screens show for `COC(=O)N/N=C/c1cn(CCOc2cccc(OC)c2)c2ccccc12`?
TCR-CD3 inh: -1; SIAE primary: 0; PRMT1 FP inh: -1; ABHD4 inh: 3; HTRA1 inh: 6

How did O=C(O)Cc1c[nH]c2ccc(O)cc12 do in these assays?
TCR-CD3 inh: 5; SIAE primary: 7; PRMT1 FP inh: 27*; ABHD4 inh: 11; HTRA1 inh: 3; PRMT1 confirm: 1

How did CCC(=O)Nc1cc(OC)c(NC(=S)Nc2ccccc2CC)cc1OC do in these assays?
TCR-CD3 inh: 3; SIAE primary: 11; PRMT1 FP inh: 47*; ABHD4 inh: 43*; HTRA1 inh: 4; PRMT1 confirm: -3; mABHD4 conf: -5

What do the screens show for `O=C(NCc1ccc(F)c(F)c1)C1C2C=CC3(CN(Cc4ccccc4)C(=O)C13)O2` (stereo not given)?
SIAE primary: 0; PRMT1 FP inh: -2; ABHD4 inh: 4

What do the screens show for `C=CCn1c(O)c(C2=c3ccccc3=NC2=O)c2ccccc21`?
TCR-CD3 inh: 3; SIAE primary: 28*; PRMT1 FP inh: 42*; ABHD4 inh: 38*; HTRA1 inh: 3; PRMT1 confirm: 45*; mABHD4 conf: 44*; SIAE inh conf: 9

What do the screens show for `C[C@@H]1COc2cc(N3CCCC3)ccc2S(=O)(=O)N1C`?
SIAE primary: 3; PRMT1 FP inh: 5; ABHD4 inh: 6

Results for COc1ccc(S[C@]2(C(=O)N(C)C)CC(=O)N(C(=O)C3CC3)[C@@H]2c2ccc(OC)cc2)cc1 ?
SIAE primary: -2; PRMT1 FP inh: 42*; ABHD4 inh: 34*; PRMT1 confirm: 34*; mABHD4 conf: 32*

How did O=S(=O)(Nc1cc(Sc2cccc3cccnc23)c(O)c2ccccc12)c1ccccc1 do in these assays?
TCR-CD3 inh: 8; SIAE primary: 17; PRMT1 FP inh: 91*; ABHD4 inh: 42*; PRMT1 confirm: 67*; mABHD4 conf: 17

Results for COc1ccc(C(=O)NCC2CCN(C(=O)C(=O)c3cc4ccccc4o3)CC2)c(OC)c1 ?
TCR-CD3 inh: -2; SIAE primary: 5; PRMT1 FP inh: 0; ABHD4 inh: -5

How did CCOC(=O)N1CCC(=NNc2nc3ccccc3s2)CC1 do in these assays?
TCR-CD3 inh: -1; SIAE primary: 4; PRMT1 FP inh: -2; ABHD4 inh: 38*; HTRA1 inh: 3; mABHD4 conf: -3

Results for CCn1c2ccccc2c2cc(NC(=O)c3ccc([N+](=O)[O-])cc3)ccc21 ?
TCR-CD3 inh: -4; SIAE primary: 0; PRMT1 FP inh: 1; ABHD4 inh: -4; HTRA1 inh: 6

How did COc1ccccc1N(O)C1CC(=O)N(c2ccc(Br)cc2)C1=O (stereo not given) do in these assays?
TCR-CD3 inh: 0; SIAE primary: 20*; PRMT1 FP inh: 42*; ABHD4 inh: 34*; HTRA1 inh: 11; PRMT1 confirm: 50*; mABHD4 conf: 28; SIAE inh conf: 9

How did CC#CC(=O)N[C@H]1CC[C@@]23CCCN2C(=O)CCC[C@H]3[C@H]1C do in these assays?
SIAE primary: 0; PRMT1 FP inh: -2; ABHD4 inh: 3

How did O=C(O)CSc1cc(NS(=O)(=O)c2cccc([N+](=O)[O-])c2)c2ccccc2c1O do in these assays?
TCR-CD3 inh: -5; SIAE primary: 11; PRMT1 FP inh: 62*; ABHD4 inh: 41*; HTRA1 inh: 22; PRMT1 confirm: 95*; mABHD4 conf: 34*
